The test system of series [1] is Plasmodium berghei. Put plainly: Antiplasmodial activity against Plasmodium berghei NK65 infected in Swiss mouse assessed as mouse survival at 50 mg/kg, po administered for 3 consecutive days post infection measured on day 9 post infection (reference value: 19 +/- 5 days). It counts as functional.
For series [2], the system named is Plasmodium berghei. The experiment in a line: Antiplasmodial activity against Plasmodium berghei NK65 infected in Swiss mouse assessed as reduction in parasitemia at 50 mg/kg, po administered via gavage for 3 consecutive days post infection measured on day 5 post infection relative to control. It counts as functional. Also on record: scale not given: the % may be the effect or the level left. In a few lines:
(§1)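 P. berghei NK65 suppressive test: adult Swiss outbred mice (20±2 g) inoculated ip with 1×10^5 infected red cells, randomized to groups, dosed daily for three days by oral gavage or ip injection with test compound at 50 mg/kg in 3% (v/v) DMSO; CQ 20 mg/kg and vehicle groups in parallel. Giemsa-stained tail-blood smears on days 5, 7, 9; inhibition = [(C−T)/C]×100 versus untreated control.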

The test system of series [3] is HepG2. Put plainly: Cytotoxicity against human HepG2 cells assessed as reduction in cell viability after 24 hrs by MTT assay. It counts as cell-based. The settings on record: HepG2, 24 h. In short, it runs like this: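 HepG2 cells in RPMI-1640 with 10% heat-inactivated serum, seeded 5×10^3 per well, allowed to adhere 18 h at 37 °C, then exposed to compound (400–6.2 µM) for 24 h at 37 °C, 5% CO2. MTT (5 mg/mL) for 3 h, formazan dissolved in DMSO, absorbance 570 nm with 630 nm background; viability as percent of untreated control.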
On the technique in general: Tetrazolium dyes change colour on reduction, which living cells bring about.

The subject of series [4] is Plasmodium falciparum. Put plainly: Antiplasmodial activity against chloroquine-sensitive blood parasite forms of Plasmodium falciparum 3D7 infected in RBC by SYBR green assay. It counts as functional, organism-based. Particulars: 3D7, Erythrocyte, read-out: IC50. In a few lines: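 3D7 blood-stage cultures, sorbitol-synchronized twice beforehand, used at 5-10% parasitemia with >80% rings, diluted to 0.5% parasitemia and 2% hematocrit with graded compound (0.05% DMSO), triplicate; artesunate and chloroquine controls. SYBR green I lysis-buffer fluorescence at 485/535 nm; IC50 from curve fit relative to drug-free medium.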

The test system of series [5] is Plasmodium falciparum. The experiment in a line: Antiplasmodial activity against chloroquine-sensitive schizont form of Plasmodium falciparum 3D7 infected in RBC after 72 hrs by SYBR green assay. It is filed as functional, organism-based. The settings on record: 3D7, Erythrocyte. In short, it runs like this:
(§2)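 Sorbitol-synchronized 3D7 cultures of each stage (or asynchronous) diluted to 0.5% parasitemia, 2% hematocrit, exposed to graded compound concentrations (0.05% DMSO) for 72 h in triplicate. Read-out: lysis buffer (20 mM Tris pH 7.5, 5 mM EDTA, 0.008% saponin, 0.08% Triton X-100) with SYBR green I 1:20000, fluorescence 485/535 nm, uninfected erythrocytes as background; IC50 by curve fitting versus drug-free growth.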

The test system of series [6] is Plasmodium falciparum. Put plainly: Antiplasmodial activity against chloroquine-sensitive asynchronous form of Plasmodium falciparum 3D7 infected in RBC after 72 hrs by SYBR green assay. It is filed as functional, organism-based. The settings on record: 3D7, Erythrocyte. In a few lines: as §2
The subject of series [7] is Plasmodium falciparum. The experiment in a line: Antiplasmodial activity against chloroquine-sensitive trophozoite form of Plasmodium falciparum 3D7 infected in RBC after 72 hrs by SYBR green assay. It counts as functional, organism-based. Particulars: 3D7, Erythrocyte. In short, it runs like this: as §2
Series [8] can be described thus: Metabolic stability in rat liver microsomes assessed as compound remaining at 4 uM after 30 mins in presence of NADPH by HPLC analysis. It is filed as ADME, microsome. The settings on record: read-out: Stability. In short, it runs like this: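 Rat pooled liver microsomes (final 2 mg/mL protein) in 0.1 M phosphate buffer pH 7.4 with 30 mM MgCl2 and 10 mM NADPH; compounds at 4 µM final; verapamil 0.1 mM positive control. Reactions quenched with ice-cold acetonitrile at set times; parent remaining measured by LC-MS/MS; first-order depletion rate used to derive half-life.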
On the technique in general: Microsomes from liver hold many membrane-bound enzymes, among them those of drug oxidation.

The subject of series [9] is Plasmodium berghei. The experiment in a line: Antiplasmodial activity against Plasmodium berghei NK65 infected in Swiss mouse assessed as reduction in parasitemia at 50 mg/kg, po administered via gavage for 3 consecutive days post infection measured on day 9 post infection relative to control. It is filed as functional. Also on record: scale not given: the % may be the effect or the level left. In short, it runs like this: as §1

In series [10] the test system is Plasmodium berghei. Put plainly: Antiplasmodial activity against Plasmodium berghei NK65 infected in Swiss mouse assessed as reduction in parasitemia at 50 mg/kg, po administered via gavage for 3 consecutive days post infection measured on day 7 post infection relative to control. It counts as functional. Also on record: scale not given: the % may be the effect or the level left. In short, it runs like this:
as §1

The test system of series [11] is Plasmodium falciparum. The experiment in a line: Antiplasmodial activity against early ring stage form of Plasmodium falciparum assessed as induction of alterations in parasite morphology at 10 times IC50 concentration after 8 to 16 hrs by microscopic analysis. It is filed as functional, organism-based.
Series [12] can be described thus: Therapeutic index, ratio of EC50 for human HepG2 cells to IC50 for chloroquine-sensitive blood parasite forms of Plasmodium falciparum 3D7. The settings on record: read-out: TI. It counts as toxicity.
Series [13] concerns Plasmodium falciparum. Put plainly: Antiplasmodial activity against chloroquine-sensitive ring form of Plasmodium falciparum 3D7 infected in RBC after 72 hrs by SYBR green assay. It is filed as functional, organism-based. The settings on record: 3D7, Erythrocyte. In a few lines: as §2
Series [14] concerns Mus musculus. The experiment in a line: Toxicity in Swiss mouse assessed as effect on body weight at 1000 mg/kg, ip measured after 30 days. It counts as organism-based. The settings on record: in vivo, 720 h. In a few lines: (§3)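 Single 1000 mg/kg dose given to mice by gavage or ip injection, 3 mice per group. Survival and body weight followed against untreated controls over 30 days of observation.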

Series [15] deals with Mus musculus. Put plainly: Toxicity in Swiss mouse assessed as survival at 1000 mg/kg, ip measured up to 30 days. It is filed as organism-based. Particulars: in vivo, 720 h. In short, it runs like this:
as §3

The source made the active and inactive calls. The calls are words filed in the database; no cut-off is given here.

Take `COc1ccc2c(c1)nc(CC(C)C)c1[nH]ccc12`: the Survival in series [1] is 23 days. Besides, the Activity in [2], in [9] and in [10] was 0% throughout. Moreover, the EC50 in series [3] came out at 35000 nM. The concentration for half-maximal inhibition (IC50) in [4] was determined as 500 nM; in [5], 400 nM; in series [6], 420 nM; in series [7] it was 420 nM; in series [13], 500 nM. Also, the remaining at 0.5 h, 4 µM in series [8] was found to be 24%. Moreover, the result in series [11] was Active. Also, in series [12], the selectivity ratio is over 70.
For `COc1ccc2c(c1)nc(-c1ccc(Cl)cc1)c1[nH]ccc12`, the Survival in series [1] is 22 days. For the same compound, the Activity in series [2] is 0%; in [14], “Non-Toxic”; in [15] it was “Non-Toxic”; in [9], 0%; in [10] it was 0%. In addition, the EC50 in series [3] was over 250000 nM. Besides, the IC50 in series [4] is 600 nM; in series [5] it was 500 nM; in series [6], 460 nM; in series [7], 380 nM; in series [13], 600 nM. Moreover, in series [8], the remaining at 0.5 h, 4 µM was 15%. Further, the result in series [11] was Active. The selectivity ratio in [12] is over 417.

As a reminder, the EC50 is the concentration giving half of the maximal effect. As usually defined, the IC50 is the concentration that gives 50% inhibition.

The values are drawn from ChEMBL document CHEMBL4145611, “Discovery of Marinoquinolines as Potent and Fast-Acting Plasmodium falciparum Inhibitors with in Vivo Activity” (J Med Chem, 2018).
